Assay results: ChEMBL document CHEMBL1136991, “Novel potent BRAF inhibitors: toward 1 nM compounds through optimization of the central phenyl ring” (J Med Chem, 2009)

Experiments:
[1] = target: T1, Mitogen-activated protein kinase 12 (Homo sapiens) (UniProt P53778); assay: Inhibition of p38-gamma at 1 uM relative to control
T1 sequence (whole entry): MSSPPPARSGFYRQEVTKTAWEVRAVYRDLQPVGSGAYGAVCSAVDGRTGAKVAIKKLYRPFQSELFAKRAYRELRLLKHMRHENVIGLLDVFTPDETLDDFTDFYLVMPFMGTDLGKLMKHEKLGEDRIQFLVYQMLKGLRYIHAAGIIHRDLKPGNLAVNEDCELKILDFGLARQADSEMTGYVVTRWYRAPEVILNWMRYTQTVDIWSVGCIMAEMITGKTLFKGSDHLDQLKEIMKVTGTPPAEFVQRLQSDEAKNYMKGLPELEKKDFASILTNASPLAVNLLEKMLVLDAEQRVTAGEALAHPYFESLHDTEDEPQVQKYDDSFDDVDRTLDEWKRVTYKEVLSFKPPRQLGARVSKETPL

[2] = target: Mitogen-activated protein kinase 14 (Homo sapiens) (UniProt Q16539); assay: Inhibition of p38alpha at 1 uM relative to control
Sequence of Mitogen-activated protein kinase 14 (Homo sapiens) (Q16539 whole entry): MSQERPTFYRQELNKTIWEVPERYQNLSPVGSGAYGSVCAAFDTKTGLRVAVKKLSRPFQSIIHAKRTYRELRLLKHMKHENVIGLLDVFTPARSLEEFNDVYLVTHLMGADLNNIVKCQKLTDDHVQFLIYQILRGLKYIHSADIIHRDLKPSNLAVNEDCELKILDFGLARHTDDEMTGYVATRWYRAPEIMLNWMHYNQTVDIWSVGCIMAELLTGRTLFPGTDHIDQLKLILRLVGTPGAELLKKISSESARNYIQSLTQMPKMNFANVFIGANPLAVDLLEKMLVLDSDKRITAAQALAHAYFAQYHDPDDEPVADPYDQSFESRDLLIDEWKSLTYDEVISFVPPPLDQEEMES

[3] = target: Serine/threonine-protein kinase N2 (Homo sapiens) (UniProt Q16513); assay: Inhibition of PRK2 at 1 uM relative to control
Sequence of Serine/threonine-protein kinase N2 (Homo sapiens) (Q16513 whole entry, looked up): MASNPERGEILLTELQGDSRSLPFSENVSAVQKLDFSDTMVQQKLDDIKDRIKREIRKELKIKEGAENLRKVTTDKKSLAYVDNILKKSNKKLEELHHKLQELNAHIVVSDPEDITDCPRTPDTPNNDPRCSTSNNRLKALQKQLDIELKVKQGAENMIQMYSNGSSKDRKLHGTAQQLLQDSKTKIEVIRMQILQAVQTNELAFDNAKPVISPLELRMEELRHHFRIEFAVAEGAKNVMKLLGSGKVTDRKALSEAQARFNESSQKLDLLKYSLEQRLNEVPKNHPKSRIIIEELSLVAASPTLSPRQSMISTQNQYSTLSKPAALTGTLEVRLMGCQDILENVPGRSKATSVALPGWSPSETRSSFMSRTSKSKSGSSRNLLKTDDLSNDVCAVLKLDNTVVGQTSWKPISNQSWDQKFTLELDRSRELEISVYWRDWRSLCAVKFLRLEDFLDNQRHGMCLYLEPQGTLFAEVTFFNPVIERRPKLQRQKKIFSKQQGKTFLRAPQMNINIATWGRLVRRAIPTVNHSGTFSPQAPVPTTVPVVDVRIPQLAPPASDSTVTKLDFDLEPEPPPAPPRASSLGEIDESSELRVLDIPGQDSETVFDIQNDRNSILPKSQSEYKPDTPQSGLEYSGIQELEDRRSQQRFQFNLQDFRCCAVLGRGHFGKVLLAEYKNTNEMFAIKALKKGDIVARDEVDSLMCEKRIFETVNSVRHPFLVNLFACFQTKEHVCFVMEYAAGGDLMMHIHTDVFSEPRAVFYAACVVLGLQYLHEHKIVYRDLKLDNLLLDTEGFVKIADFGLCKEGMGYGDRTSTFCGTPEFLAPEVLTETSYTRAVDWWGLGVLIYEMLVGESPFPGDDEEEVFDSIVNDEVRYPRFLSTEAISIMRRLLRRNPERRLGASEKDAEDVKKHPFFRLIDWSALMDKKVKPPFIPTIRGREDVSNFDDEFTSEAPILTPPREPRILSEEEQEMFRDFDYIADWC

[4] = target: T2, Eukaryotic elongation factor 2 kinase (Homo sapiens) (UniProt O00418); assay: Inhibition of EFK2 at 1 uM relative to control
T2 sequence (whole entry): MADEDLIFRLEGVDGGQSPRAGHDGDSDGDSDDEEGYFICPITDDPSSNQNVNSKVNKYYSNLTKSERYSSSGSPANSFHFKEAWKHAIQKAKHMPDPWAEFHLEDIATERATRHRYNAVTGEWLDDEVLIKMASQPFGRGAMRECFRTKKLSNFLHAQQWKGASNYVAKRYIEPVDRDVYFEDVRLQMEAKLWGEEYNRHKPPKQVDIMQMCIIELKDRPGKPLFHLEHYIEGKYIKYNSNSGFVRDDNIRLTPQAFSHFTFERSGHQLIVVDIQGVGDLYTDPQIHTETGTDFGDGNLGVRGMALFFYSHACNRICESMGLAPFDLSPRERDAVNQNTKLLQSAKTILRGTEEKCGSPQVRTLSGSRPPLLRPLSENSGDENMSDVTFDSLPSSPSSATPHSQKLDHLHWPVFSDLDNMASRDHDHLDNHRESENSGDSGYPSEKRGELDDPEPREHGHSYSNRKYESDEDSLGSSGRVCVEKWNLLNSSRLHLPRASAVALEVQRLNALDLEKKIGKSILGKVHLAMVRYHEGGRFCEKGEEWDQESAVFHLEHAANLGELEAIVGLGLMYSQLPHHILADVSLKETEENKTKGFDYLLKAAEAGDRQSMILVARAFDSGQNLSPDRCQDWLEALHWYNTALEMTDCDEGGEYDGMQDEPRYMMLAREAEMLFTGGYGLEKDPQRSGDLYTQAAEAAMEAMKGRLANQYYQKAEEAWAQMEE

[5] = target: Serine/threonine-protein kinase PLK1 (Homo sapiens) (UniProt P53350); assay: Inhibition of PLK1 at 1 uM relative to control
Sequence of Serine/threonine-protein kinase PLK1 (Homo sapiens) (P53350 whole entry): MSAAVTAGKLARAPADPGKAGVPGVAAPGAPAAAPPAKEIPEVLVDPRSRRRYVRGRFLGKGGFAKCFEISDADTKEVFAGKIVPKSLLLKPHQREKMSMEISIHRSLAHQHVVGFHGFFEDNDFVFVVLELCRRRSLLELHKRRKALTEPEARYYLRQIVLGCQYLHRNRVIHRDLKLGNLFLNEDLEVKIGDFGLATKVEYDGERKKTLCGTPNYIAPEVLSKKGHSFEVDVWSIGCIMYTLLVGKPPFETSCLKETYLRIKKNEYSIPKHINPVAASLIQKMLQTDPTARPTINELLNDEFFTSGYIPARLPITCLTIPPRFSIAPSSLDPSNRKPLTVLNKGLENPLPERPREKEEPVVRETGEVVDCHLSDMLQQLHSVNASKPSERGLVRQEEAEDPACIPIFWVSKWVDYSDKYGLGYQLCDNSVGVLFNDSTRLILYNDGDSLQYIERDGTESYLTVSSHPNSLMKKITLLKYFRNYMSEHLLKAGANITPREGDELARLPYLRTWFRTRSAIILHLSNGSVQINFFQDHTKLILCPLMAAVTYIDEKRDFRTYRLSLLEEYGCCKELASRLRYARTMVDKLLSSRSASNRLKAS

[6] = target: MAP kinase-activated protein kinase 3 (Homo sapiens) (UniProt Q16644); assay: Inhibition of MAPKAP-K3 at 1 uM relative to control
Sequence of MAP kinase-activated protein kinase 3 (Homo sapiens) (Q16644 whole entry, looked up): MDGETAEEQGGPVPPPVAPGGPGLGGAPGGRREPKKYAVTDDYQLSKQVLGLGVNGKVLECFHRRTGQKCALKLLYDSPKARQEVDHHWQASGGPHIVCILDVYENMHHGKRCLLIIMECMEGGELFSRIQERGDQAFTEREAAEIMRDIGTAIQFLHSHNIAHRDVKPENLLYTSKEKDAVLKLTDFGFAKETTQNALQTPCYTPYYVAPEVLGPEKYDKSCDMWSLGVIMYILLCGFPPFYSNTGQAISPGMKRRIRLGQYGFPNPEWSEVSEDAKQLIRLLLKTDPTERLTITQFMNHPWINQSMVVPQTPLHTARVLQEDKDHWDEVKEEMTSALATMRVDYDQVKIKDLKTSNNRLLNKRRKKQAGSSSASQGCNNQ

[7] = target: [Pyruvate dehydrogenase (acetyl-transferring)] kinase isozyme 1, mitochondrial (Homo sapiens) (UniProt Q15118); assay: Inhibition of PDK1 at 1 uM relative to control
[8] = target: Serine/threonine-protein kinase B-raf (Homo sapiens, UniProt P15056, V600E); assay: Inhibition of BRAF V600E mutant-mediated ERK phosphorylation in human WM266.4 cells; type: cell-based
Sequence of Serine/threonine-protein kinase B-raf (P15056 2-766 V600E limits assumed): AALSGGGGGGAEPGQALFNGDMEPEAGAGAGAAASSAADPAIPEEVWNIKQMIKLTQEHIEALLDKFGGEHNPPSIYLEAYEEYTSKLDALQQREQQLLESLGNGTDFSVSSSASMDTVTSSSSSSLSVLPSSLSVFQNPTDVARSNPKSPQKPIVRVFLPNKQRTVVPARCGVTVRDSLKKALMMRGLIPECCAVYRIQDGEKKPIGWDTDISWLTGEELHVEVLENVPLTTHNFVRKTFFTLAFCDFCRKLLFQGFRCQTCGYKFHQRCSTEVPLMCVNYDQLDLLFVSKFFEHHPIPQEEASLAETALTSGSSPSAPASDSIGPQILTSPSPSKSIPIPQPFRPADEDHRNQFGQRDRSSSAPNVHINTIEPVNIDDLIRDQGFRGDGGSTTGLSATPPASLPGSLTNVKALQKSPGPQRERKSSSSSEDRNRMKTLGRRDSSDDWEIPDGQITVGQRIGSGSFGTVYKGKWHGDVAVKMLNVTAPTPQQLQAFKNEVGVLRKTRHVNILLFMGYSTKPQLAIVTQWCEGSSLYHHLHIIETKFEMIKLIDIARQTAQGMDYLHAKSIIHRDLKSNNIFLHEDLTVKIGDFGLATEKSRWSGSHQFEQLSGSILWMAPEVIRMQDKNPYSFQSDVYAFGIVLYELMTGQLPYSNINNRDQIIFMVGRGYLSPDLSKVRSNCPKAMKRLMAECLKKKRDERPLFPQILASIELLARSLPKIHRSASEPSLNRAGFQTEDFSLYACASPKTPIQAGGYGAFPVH
Procedure, shortened: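 Cellular pathway read-out: ERK phosphorylation (pERK) was measured in WM266.4 melanoma cells and reported as an IC50.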

[9] = target: T3, Serine/threonine-protein kinase D1 (Homo sapiens) (UniProt Q15139); assay: Inhibition of PKD1 at 1 uM relative to control
T3 sequence (whole entry): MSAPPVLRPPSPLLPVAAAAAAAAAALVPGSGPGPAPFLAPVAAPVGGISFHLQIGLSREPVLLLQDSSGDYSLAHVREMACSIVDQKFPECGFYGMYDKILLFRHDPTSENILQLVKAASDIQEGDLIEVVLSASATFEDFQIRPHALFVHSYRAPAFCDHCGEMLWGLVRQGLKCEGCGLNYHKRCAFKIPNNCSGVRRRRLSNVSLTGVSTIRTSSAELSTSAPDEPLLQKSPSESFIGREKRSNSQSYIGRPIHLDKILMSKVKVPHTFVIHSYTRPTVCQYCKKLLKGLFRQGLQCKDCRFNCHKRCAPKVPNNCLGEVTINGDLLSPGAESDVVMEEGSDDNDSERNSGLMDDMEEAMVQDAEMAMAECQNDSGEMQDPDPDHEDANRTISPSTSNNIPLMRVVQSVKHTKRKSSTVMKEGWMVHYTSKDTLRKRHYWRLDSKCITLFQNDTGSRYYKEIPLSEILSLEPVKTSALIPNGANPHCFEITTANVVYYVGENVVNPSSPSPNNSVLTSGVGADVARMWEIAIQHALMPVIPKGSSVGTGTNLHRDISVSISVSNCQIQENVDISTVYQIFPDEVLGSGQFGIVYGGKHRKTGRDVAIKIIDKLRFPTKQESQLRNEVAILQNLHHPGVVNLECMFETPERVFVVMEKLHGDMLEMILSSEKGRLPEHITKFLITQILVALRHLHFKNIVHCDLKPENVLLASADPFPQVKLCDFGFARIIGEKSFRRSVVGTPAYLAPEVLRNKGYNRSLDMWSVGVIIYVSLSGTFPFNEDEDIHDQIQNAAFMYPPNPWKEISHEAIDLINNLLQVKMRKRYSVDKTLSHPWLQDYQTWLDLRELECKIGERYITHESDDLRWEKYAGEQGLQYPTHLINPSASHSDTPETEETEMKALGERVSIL

[10] = target: T4, 5'-AMP-activated protein kinase subunit beta-1 (Homo sapiens) (UniProt Q9Y478); assay: Inhibition of AMPK at 1 uM relative to control
T4 sequence (whole entry): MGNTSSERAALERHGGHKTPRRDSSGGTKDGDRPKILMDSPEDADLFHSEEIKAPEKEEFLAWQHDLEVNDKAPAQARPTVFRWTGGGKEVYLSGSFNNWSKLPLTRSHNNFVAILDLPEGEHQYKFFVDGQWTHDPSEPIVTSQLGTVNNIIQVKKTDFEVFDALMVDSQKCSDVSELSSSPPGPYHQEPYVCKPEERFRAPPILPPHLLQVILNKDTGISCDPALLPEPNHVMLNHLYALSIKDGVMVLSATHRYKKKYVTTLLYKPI

[11] = target: Ribosomal protein S6 kinase alpha-5 (Homo sapiens) (UniProt O75582); assay: Inhibition of MSK1 at 1 uM relative to control
Sequence of Ribosomal protein S6 kinase alpha-5 (Homo sapiens) (O75582 whole entry, looked up): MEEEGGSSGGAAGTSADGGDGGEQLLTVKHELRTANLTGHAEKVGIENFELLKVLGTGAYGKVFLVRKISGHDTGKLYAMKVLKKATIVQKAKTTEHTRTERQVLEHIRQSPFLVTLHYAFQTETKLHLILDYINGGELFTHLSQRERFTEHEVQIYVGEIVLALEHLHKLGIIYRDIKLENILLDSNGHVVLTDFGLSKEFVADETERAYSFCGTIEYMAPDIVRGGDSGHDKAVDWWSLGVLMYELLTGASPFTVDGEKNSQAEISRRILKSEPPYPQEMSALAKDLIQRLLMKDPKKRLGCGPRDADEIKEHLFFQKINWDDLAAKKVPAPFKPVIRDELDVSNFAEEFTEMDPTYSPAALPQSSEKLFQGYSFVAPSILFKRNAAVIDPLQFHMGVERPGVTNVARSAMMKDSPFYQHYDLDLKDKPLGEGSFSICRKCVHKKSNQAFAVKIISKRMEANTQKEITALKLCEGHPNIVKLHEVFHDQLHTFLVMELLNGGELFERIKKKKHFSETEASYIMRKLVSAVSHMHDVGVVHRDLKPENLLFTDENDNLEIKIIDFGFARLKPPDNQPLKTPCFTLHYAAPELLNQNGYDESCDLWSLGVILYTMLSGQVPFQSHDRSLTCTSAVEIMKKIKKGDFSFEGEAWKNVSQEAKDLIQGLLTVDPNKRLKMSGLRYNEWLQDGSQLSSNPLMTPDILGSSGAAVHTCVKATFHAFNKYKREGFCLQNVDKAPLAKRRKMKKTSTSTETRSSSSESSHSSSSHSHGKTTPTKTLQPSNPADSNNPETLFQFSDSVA

[12] = target: Dual specificity tyrosine-phosphorylation-regulated kinase 1A (Homo sapiens) (UniProt Q13627); assay: Inhibition of DYRK1A at 1 uM relative to control
[13] = Inhibition of PHK at 1 uM relative to control

Row | residual activity [1] [%] | residual activity [2] [%] | residual activity [3] [%] | residual activity [4] [%] | residual activity [5] [%] | residual activity [6] [%] | residual activity [7] [%] | IC50 [8] [µM] | residual activity [9] [%] | residual activity [10] [%] | residual activity [11] [%] | residual activity [12] [%] | residual activity [13] [%] | SMILES
1 | < 25 | < 25 | 100 | 100 | 75 | 100 | 100 | 19.3 | 75 | 75 | 75 | 100 | 75 | CC(C)(C)c1cccc(NC(=O)Nc2ccc(Oc3ccnc4[nH]c(=O)[nH]c34)c3ccccc23)c1
2 | 50 | 100 | 100 | 75 | 100 | 100 | 100 | 0.214 | 75 | 100 | 75 | 100 | 100 | O=C(Nc1cc(C(F)(F)F)ccc1F)Nc1ccc(Oc2ccnc3[nH]c(=O)[nH]c23)c2ccccc12
3 | 50 | < 25 | 100 | 100 | 100 | 100 | 100 | 1.3 | 75 | 100 | 100 | 100 | 100 | CSc1cc(Oc2ccnc3[nH]c(=O)[nH]c23)ccc1NC(=O)Nc1cccc(C(F)(F)F)c1
